Results as given in ChEMBL document CHEMBL1156562, “4-Amino-2-cyanopyrimidines: novel scaffold for nonpeptidic cathepsin S inhibitors” (Bioorg Med Chem Lett, 2008).
≈ marks a conversion by molar mass, not a printed value. Calls of active or inactive are those of the source. The calls are words filed in the database; no cut-off is given here.

Tests used:
Cathepsin S = Cathepsin S (Homo sapiens, UniProt P25774); assay: Inhibition of human recombinant cathepsin S by fluorometric assay
In short: (§1)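 Fluorometric inhibition assay with recombinant human enzymes. Cat K and Cat L used Z-Phe-Arg-AMC as substrate. Cat S used L-Leu-Leu-Arg-AMC as substrate. Values reported as IC50.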

Cathepsin K = molecular target: T1, Cathepsin K (Homo sapiens, UniProt P43235); assay: Inhibition of human recombinant cathepsin K by fluorometric assay; in short: as §1
T1 sequence (P43235 whole entry): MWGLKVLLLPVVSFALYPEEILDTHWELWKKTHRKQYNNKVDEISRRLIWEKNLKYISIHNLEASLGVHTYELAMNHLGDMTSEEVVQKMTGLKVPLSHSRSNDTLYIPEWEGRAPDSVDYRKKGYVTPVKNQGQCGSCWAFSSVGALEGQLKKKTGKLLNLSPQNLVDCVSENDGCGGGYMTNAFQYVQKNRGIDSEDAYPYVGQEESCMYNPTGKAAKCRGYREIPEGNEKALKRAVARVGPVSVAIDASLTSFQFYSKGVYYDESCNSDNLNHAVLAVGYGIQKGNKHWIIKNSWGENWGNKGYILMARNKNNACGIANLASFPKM

Procathepsin L = Procathepsin L (Homo sapiens, UniProt P07711); assay: Inhibition of human recombinant cathepsin L by fluorometric assay; in short: as §1
Homo sapiens = species on record: Homo sapiens; assay: Selectivity for human recombinant cathepsin S over human recombinant cathepsin L
[1] = Aqueous solubility at pH 6.8; assay type: physicochemical
In short: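 Thermodynamic solubility, measured at pH 6.8 and 25 °C.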

[2] = Clearance in Sprague-Dawley rat at 1 mg/kg, iv; assay type: ADME, organism-based; design: dose 1 mg/kg, route intravenous; settings: in vivo
In short: (§2)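 Male Sprague-Dawley rats, cassette dosing. Single iv dose of 1 mg/kg and po dose of 3 mg/kg. Clearance and half-life taken from iv data. Bioavailability and po AUC derived from both routes, with AUC dose-normalized to 1 mg/kg. Values are means of n = 3, with n = 2 for some iv groups.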

[3] = Half life in Sprague-Dawley rat at 1 mg/kg, iv; assay type: ADME, organism-based; design: dose 1 mg/kg, route intravenous; settings: in vivo; in short: as §2
Rattus norvegicus = assay: Bioavailability in Sprague-Dawley rat at 1 mg/kg, iv; assay type: ADME, organism-based; settings: in vivo; in short: as §2
[4] = molecular target: Cathepsin S (Mus musculus) (UniProt O70370); assay: Inhibition of cathepsin S in mouse A20 cells assessed as invariant chain degradation at 1 uM; assay type: cell-based
In short: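 Mouse A20 cells treated at 1 µM. Cellular cathepsin S activity read out as degradation of invariant chain (Ii).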

[5] = Clearance in Sprague-Dawley rat at 1 mg/kg, iv and 3 mg/kg, po; assay type: ADME, organism-based; settings: in vivo; in short: as §2
[6] = Bioavailability in Sprague-Dawley rat at 1 mg/kg, iv and 3 mg/kg, po; assay type: ADME, organism-based; settings: in vivo; in short: as §2

Sequence of Procathepsin L (P07711 whole entry): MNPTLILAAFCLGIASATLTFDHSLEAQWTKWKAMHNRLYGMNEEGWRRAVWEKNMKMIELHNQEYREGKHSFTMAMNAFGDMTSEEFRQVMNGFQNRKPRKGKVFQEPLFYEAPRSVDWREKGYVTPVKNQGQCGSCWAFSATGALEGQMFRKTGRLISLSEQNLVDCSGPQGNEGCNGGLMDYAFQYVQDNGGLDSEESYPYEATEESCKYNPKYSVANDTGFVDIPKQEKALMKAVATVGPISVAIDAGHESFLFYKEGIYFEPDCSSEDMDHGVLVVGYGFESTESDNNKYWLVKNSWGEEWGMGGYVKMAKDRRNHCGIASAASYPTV
Sequence of Cathepsin S (P25774 whole entry): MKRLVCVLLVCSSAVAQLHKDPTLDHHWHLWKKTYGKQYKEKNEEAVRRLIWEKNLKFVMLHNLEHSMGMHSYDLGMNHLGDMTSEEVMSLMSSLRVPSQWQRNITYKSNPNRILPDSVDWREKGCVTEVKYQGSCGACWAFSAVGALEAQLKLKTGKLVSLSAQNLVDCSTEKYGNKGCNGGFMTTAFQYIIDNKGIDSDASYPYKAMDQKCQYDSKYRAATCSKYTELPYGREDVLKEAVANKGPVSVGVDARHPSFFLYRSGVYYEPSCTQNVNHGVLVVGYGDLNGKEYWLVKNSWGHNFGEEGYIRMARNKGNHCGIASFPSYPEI

Compound | IC50 (Cathepsin S) [nM] | IC50 (Cathepsin K) [nM] | IC50 (Procathepsin L) [nM] | other results
CN1CCC(CNC(=O)c2cnc(C#N)nc2NCC2CCC3(CC2)CC3)(c2ccccc2)CC1 | 6 | 170 | 700 | Selectivity ratio (Homo sapiens): > 100; solubility [1]: 89 µg/mL (≈ 188 µM); clearance [2]: 173 mL/min/kg; half-life [3]: 3.3 h; F (Rattus norvegicus): 100%; Activity [4]: Active
N#Cc1ncc(C(=O)NCCc2ccccc2)c(NCC2CCC(F)(F)CC2)n1 | 22 | 130 | > 3000 | 
N#Cc1ncc(C(=O)NCCc2ccccc2)c(NCC2CCCCC2)n1 | 22 | 15 | > 2000 | 
CN1CCC(CCOc2cc(NCC3CCC4(CC3)CC4)nc(C#N)n2)CC1 | 22 | 240 | 870 | 
CN(CC1CCCCC1)c1nc(C#N)ncc1C(=O)NCCc1ccccc1 | 32 | 36 | 2000 | 
CNC(=O)c1c(NCC2CCC3(CC2)CC3)nc(C#N)nc1OCCC1CCN(C)CC1 | 2 |  | 120 | 
N#Cc1ncc(C(=O)NCCc2ccccc2)c(OCC2CCCCC2)n1 | 14 | 9 | 780 | 
N#Cc1ncc(C(=O)NCCc2ccccc2)c(NC2CCCCC2)n1 | 130 | 10 | 1100 | 
CN1CCC(CCOc2nc(C#N)nc(NCC3CCC4(CC3)CC4)c2C(=O)NCc2ccccc2)CC1 | < 1 |  | 270 | 
CN1CCC(CCOc2nc(C#N)nc(NCC3CCC4(CC3)CC4)c2Br)CC1 | 2 | 100 | 280 | solubility [1]: 11 µg/mL (≈ 23.8 µM); clearance [5]: 85 mL/min/kg; half-life [3]: 4.6 h; bioavailability [6]: 100%
CN1CCC(COc2nc(C#N)nc(NCC3CCC4(CC3)CC4)c2C(=O)NCc2ccccc2)CC1 | < 1 |  | 64 | 
CC1(C)CCC(CNc2nc(C#N)ncc2C(=O)NCCc2ccccc2)CC1 | 93 | > 3000 | > 3000 | 
N#Cc1ncc(C(=O)N[C@H](Cc2ccccn2)CN2CCCC2)c(NCC2CCC3(CC2)CC3)n1 | 4 |  | 480 | 

Continued, in another order:

IC50 (Cathepsin S) [nM] | IC50 (Cathepsin K) [nM] | IC50 (Procathepsin L) [nM] | Compound | other results
23 | 200 | 1500 | N#Cc1ncc(C(=O)N[C@@H](Cc2ccccc2)CN2CCCC2)c(NCC2CCC3(CC2)CC3)n1 | 
15 | > 3000 | > 3000 | N#Cc1ncc(C(=O)NCCc2ccccc2)c(NCC2CCC3(CC2)CC3)n1 | 
21 |  | 840 | C[C@@](Cc1ccccc1)(CN1CCCC1)NC(=O)c1cnc(C#N)nc1NCC1CCC2(CC1)CC2 | 
1 |  | 100 | CN1CCC(Oc2nc(C#N)nc(NCC3CCC4(CC3)CC4)c2C(=O)NCc2ccccc2)CC1 | 
24 | > 1000 | > 3000 | COc1cc(NC(=O)c2cnc(C#N)nc2NCC2CCC3(CC2)CC3)c(-c2ccccc2)cc1OC | 
3 |  | 840 | CN1CCC(Oc2ccc(NC(=O)c3cnc(C#N)nc3NCC3CCC4(CC3)CC4)c(-c3ccccc3)c2)CC1 | solubility [1]: 2 µg/mL (≈ 3.63 µM); clearance [5]: 13.3 mL/min/kg; half-life [3]: > 8 h; bioavailability [6]: 66%; Activity [4]: Active
< 1 | 44 | 150 | N#Cc1ncc(C(=O)N[C@H](Cc2ccccc2)CN2CCCC2)c(NCC2CCC3(CC2)CC3)n1 | Selectivity ratio (Homo sapiens): > 100; solubility [1]: 27 µg/mL (≈ 57.1 µM); clearance [5]: 16.7 mL/min/kg; half-life [3]: 5.7 h; bioavailability [6]: 42%; Activity [4]: Active
7 |  | 510 | CN1CCC(NC(=O)c2cnc(C#N)nc2NCC2CCC3(CC2)CC3)(c2ccccc2)CC1 | Selectivity ratio (Homo sapiens): > 100
< 1 |  | 10 | CN1CCC(CCOc2nc(C#N)nc(NCC3CCC4(CC3)CC4)c2C(=O)NCCc2ccccc2)CC1 | 
2 | 140 | 180 | CN1CCC(Cc2ccccc2)(NC(=O)c2cnc(C#N)nc2NCC2CCC3(CC2)CC3)CC1 | Selectivity ratio (Homo sapiens): > 100
